From ChEMBL document CHEMBL5303300, “EUbOPEN Chemogenomics Library - Multiplex” (2023)
Where “and” joins values, the source holds several entries; their conditions need not be identical. Equal entries are not always repeated.

Tested on: HEK-293T
Experiment: Multiplex assay against HEK293T
Format: toxicity, cell-based
Settings: human, number of replicates 2
Outline: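 Live cells were stained at seeding with Hoechst33342, BioTracker Green Microtubule Cytoskeleton Dye, MitoTracker Red and Annexin V Alexa Fluor 680. Following compound addition, they were imaged on a CQ1 microscope at 37°C and 5% CO2 and gated by CellPathfinder machine learning into Hoechst high-intensity objects or normal cells, with normal cells split into healthy, pyknosed or fragmented nuclei and pyknosed cells into mitotic or apoptotic. Tubulin, mitochondrial-mass and membrane-permeability phenotypes are per cents of healthy-nucleus cells.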

[1] = 12 h, 1 µM, compound concentration 1 uM
[2] = 12 h, 10 µM, compound concentration 10 uM
[3] = 24 h, 1 µM, compound concentration 1 uM
[4] = 24 h, 10 µM, compound concentration 10 uM
[5] = 48 h, 1 µM, compound concentration 1 uM
[6] = 48 h, 10 µM, compound concentration 10 uM

## Cn1cc(-c2ccc(-c3cncc(Cl)c3N3CCC4(CCNC4=O)CC3)cc2)cn1
[1]
  Population Apoptotic (%): 62% and 39%
  Population Fragmented Nuclei (%): 2% and 4%
  Population Healthy Nuclei (%): 90% and 84%
  Population Hoechst High Intensity Objects (%): 6% and 5%
  Population Membrane Permeable-Phenotype (%): 5% and 4%
  Population Mitochondria Different-Phenotype (%): 14% and 18%
  Population Mitotic Cells (%): 37% and 60%
  Population Normal (%): 93% and 94%
  Population Pyknosed Nuclei (%): 6% and 11%
  Population Tubulin-Different-Phenotype (%): 58% and 67%
  Total Cell Count: 574 and 615
[2]
  Population Apoptotic (%): 41% and 49%
  Population Fragmented Nuclei (%): 2% and 3%
  Population Healthy Nuclei (%): 87% and 86%
  Population Hoechst High Intensity Objects (%): 7%
  Population Membrane Permeable-Phenotype (%): 5% and 6%
  Population Mitochondria Different-Phenotype (%): 40% and 35%
  Population Mitotic Cells (%): 58% and 50%
  Population Normal (%): 92%
  Population Pyknosed Nuclei (%): 10%
  Population Tubulin-Different-Phenotype (%): 98% and 95%
  Total Cell Count: 600 and 554
[3]
  Population Apoptotic (%): 36% and 51%
  Population Fragmented Nuclei (%): 6% and 9%
  Population Healthy Nuclei (%): 86% and 85%
  Population Hoechst High Intensity Objects (%): 9% and 10%
  Population Membrane Permeable-Phenotype (%): 3%
  Population Mitochondria Different-Phenotype (%): 8% and 7%
  Population Mitotic Cells (%): 63% and 48%
  Population Normal (%): 90% and 89%
  Population Pyknosed Nuclei (%): 7% and 5%
  Population Tubulin-Different-Phenotype (%): 53%
  Total Cell Count: 822 and 828
[4]
  Population Apoptotic (%): 43% and 49%
  Population Fragmented Nuclei (%): 5%
  Population Healthy Nuclei (%): 85% and 84%
  Population Hoechst High Intensity Objects (%): 5% and 9%
  Population Membrane Permeable-Phenotype (%): 6% and 5%
  Population Mitochondria Different-Phenotype (%): 34% and 30%
  Population Mitotic Cells (%): 56% and 50%
  Population Normal (%): 94% and 90%
  Population Pyknosed Nuclei (%): 9% and 10%
  Population Tubulin-Different-Phenotype (%): 95% and 94%
  Total Cell Count: 684 and 624
[5]
  Population Apoptotic (%): 31% and 36%
  Population Fragmented Nuclei (%): 16% and 14%
  Population Healthy Nuclei (%): 80% and 82%
  Population Hoechst High Intensity Objects (%): 16% and 14%
  Population Membrane Permeable-Phenotype (%): 5% and 4%
  Population Mitochondria Different-Phenotype (%): 2%
  Population Mitotic Cells (%): 68% and 63%
  Population Normal (%): 83% and 85%
  Population Pyknosed Nuclei (%): 2% and 3%
  Population Tubulin-Different-Phenotype (%): 42% and 49%
  Total Cell Count: 1341 and 1209
[6]
  Population Apoptotic (%): 55% and 50%
  Population Fragmented Nuclei (%): 8% and 7%
  Population Healthy Nuclei (%): 84% and 83%
  Population Hoechst High Intensity Objects (%): 10%
  Population Membrane Permeable-Phenotype (%): 8%
  Population Mitochondria Different-Phenotype (%): 15% and 18%
  Population Mitotic Cells (%): 45% and 49%
  Population Normal (%): 89%
  Population Pyknosed Nuclei (%): 6% and 8%
  Population Tubulin-Different-Phenotype (%): 87% and 85%
  Total Cell Count: 1065 and 859

## CC(C)S(=O)(=O)c1ccccc1Nc1nc(N[C@@H]2CCCN(CCCCCCCNC(=O)COc3cccc4c3C(=O)N(C3CCC(=O)NC3=O)C4=O)C2)ncc1Cl (some centres not stated)
[1]
  Population Apoptotic (%): 72% and 70%
  Population Fragmented Nuclei (%): 2% and 3%
  Population Healthy Nuclei (%): 80% and 76%
  Population Hoechst High Intensity Objects (%): 8% and 16%
  Population Membrane Permeable-Phenotype (%): 0%
  Population Mitochondria Different-Phenotype (%): 61% and 50%
  Population Mitotic Cells (%): 27% and 29%
  Population Normal (%): 91% and 83%
  Population Pyknosed Nuclei (%): 17% and 19%
  Population Tubulin-Different-Phenotype (%): 75% and 73%
  Total Cell Count: 378 and 397
[2]
  Population Apoptotic (%): 48% and 67%
  Population Fragmented Nuclei (%): 4% and 5%
  Population Healthy Nuclei (%): 63% and 65%
  Population Hoechst High Intensity Objects (%): 18% and 15%
  Population Membrane Permeable-Phenotype (%): 6%
  Population Mitochondria Different-Phenotype (%): 70%
  Population Mitotic Cells (%): 51% and 32%
  Population Normal (%): 81% and 84%
  Population Pyknosed Nuclei (%): 31% and 29%
  Population Tubulin-Different-Phenotype (%): 48% and 66%
  Total Cell Count: 366 and 343
[3]
  Population Apoptotic (%): 65% and 76%
  Population Fragmented Nuclei (%): 3% and 5%
  Population Healthy Nuclei (%): 82% and 79%
  Population Hoechst High Intensity Objects (%): 12% and 14%
  Population Membrane Permeable-Phenotype (%): 1%
  Population Mitochondria Different-Phenotype (%): 65% and 63%
  Population Mitotic Cells (%): 34% and 23%
  Population Normal (%): 87% and 85%
  Population Pyknosed Nuclei (%): 14% and 15%
  Population Tubulin-Different-Phenotype (%): 69% and 67%
  Total Cell Count: 385 and 384
[4]
  Population Apoptotic (%): 79% and 70%
  Population Fragmented Nuclei (%): 6% and 3%
  Population Healthy Nuclei (%): 65% and 61%
  Population Hoechst High Intensity Objects (%): 19%
  Population Membrane Permeable-Phenotype (%): 1% and 2%
  Population Mitochondria Different-Phenotype (%): 81% and 87%
  Population Mitotic Cells (%): 20% and 30%
  Population Normal (%): 80%
  Population Pyknosed Nuclei (%): 28% and 34%
  Population Tubulin-Different-Phenotype (%): 85% and 93%
  Total Cell Count: 341 and 356
[5]
  Population Apoptotic (%): 78% and 74%
  Population Fragmented Nuclei (%): 3%
  Population Healthy Nuclei (%): 84% and 83%
  Population Hoechst High Intensity Objects (%): 12% and 14%
  Population Membrane Permeable-Phenotype (%): 0% and 1%
  Population Mitochondria Different-Phenotype (%): 66% and 57%
  Population Mitotic Cells (%): 21% and 25%
  Population Normal (%): 87% and 85%
  Population Pyknosed Nuclei (%): 11% and 13%
  Population Tubulin-Different-Phenotype (%): 66% and 57%
  Total Cell Count: 316 and 306
[6]
  Population Apoptotic (%): 78% and 74%
  Population Fragmented Nuclei (%): 6% and 5%
  Population Healthy Nuclei (%): 70% and 63%
  Population Hoechst High Intensity Objects (%): 18% and 20%
  Population Membrane Permeable-Phenotype (%): 2% and 1%
  Population Mitochondria Different-Phenotype (%): 73% and 79%
  Population Mitotic Cells (%): 21% and 25%
  Population Normal (%): 81% and 79%
  Population Pyknosed Nuclei (%): 23% and 31%
  Population Tubulin-Different-Phenotype (%): 66% and 77%
  Total Cell Count: 296 and 313
